Experiments:
[1] = Partition coefficient, log D of the compound at pH 7.4 by HPLC analysis; assay type: physicochemical; conditions: octanol/water
Procedure, shortened: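 LogD at pH 7.4 measured with a chromatographic gLogD technique.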

[2] = Drug metabolism in mouse liver microsomes assessed as mono-oxygenation at 1 uM by LC/MS analysis; assay type: ADME, Microsome
[3] = (§1) Intrinsic clearance in mouse liver microsomes at 1 uM by LC/MS analysis; assay type: ADME, Microsome; conditions: liver microsomes, read-out: CLH
Procedure, shortened: (§2)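 Mouse hepatic microsomes; in vitro intrinsic clearance from compound degradation during incubation, expressed as μL/min/mg.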

Liver [4] = test: as §1; assay type: ADME, Microsome; conditions: microsomes, 1 µM; procedure, shortened: as §2
[5] = Drug metabolism in mouse liver microsomes assessed as glucuronide metabolite formation at 1 uM by LC/MS analysis; assay type: ADME, Microsome
[6] = Drug degradation assessed as reactivity with reduced glutathione ethyl ester; assay type: physicochemical
[7] = Apparent terminal half life in Sprague-Dawley rat at […], iv; assay type: ADME, organism-based; parameters: dose 4.5 mg/kg, route intravenous; conditions: in vivo, read-out: betat1/2(app) (converted)
Liver microsomes [8] = test: Half life in human liver microsomes; assay type: ADME, Microsome
Liver [9] = test: Half life in mouse liver microsomes; assay type: ADME, Microsome
Rattus norvegicus [10] = test: Bioavailability in Sprague-Dawley rat at 19 mg/kg, ip; assay type: ADME, organism-based; conditions: in vivo
[11] = Drug excretion in Sprague-Dawley rat urine at 19 mg/kg, ip; assay type: ADME, organism-based; parameters: dose 19 mg/kg, route intraperitoneal; conditions: read-out: Drug excretion
Procedure, shortened: (§3)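 Male Sprague–Dawley rats, nominal 20 mg/kg (19 mg/kg actual ip), given po as an aqueous HPMC suspension or ip as a suspension in aqueous vehicle with 10% DMSO; percentage of the dose excreted unchanged in urine was measured; n = 2 rats per profile.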

[12] = Drug excretion in Sprague-Dawley rat urine at 20 mg/kg, po; assay type: ADME, organism-based; parameters: dose 20 mg/kg, route oral; conditions: read-out: Drug excretion; procedure, shortened: as §3
in vivo [13] = conditions: Sprague-Dawley, rat, po, 20 mg/kg
[14] = Plasma clearance in Sprague-Dawley rat at […], iv; assay type: ADME, organism-based; parameters: dose 4.5 mg/kg, route intravenous
Rattus norvegicus [15] = test: Oral bioavailability in Sprague-Dawley rat at 20 mg/kg; assay type: ADME, organism-based; conditions: in vivo
[16] = Cmax in Sprague-Dawley rat at 20 mg/kg, po; assay type: ADME, organism-based; parameters: dose 20 mg/kg, route oral; conditions: in vivo
[17] = Apparent terminal half life in Sprague-Dawley rat at 19 mg/kg, ip; assay type: ADME, organism-based; parameters: dose 19 mg/kg, route intraperitoneal; conditions: in vivo, read-out: betat1/2(app) (converted)
Liver microsomes [18] = test: Drug metabolism in rat liver microsomes assessed as mono-oxygenation at 1 uM by LC/MS analysis; assay type: ADME, Microsome
Liver microsomes [19] = test: Intrinsic clearance in human liver microsomes at 1 uM by LC/MS analysis; assay type: ADME, Microsome
[20] = Volume of distribution at steady state in Sprague-Dawley rat at […], iv; assay type: ADME, organism-based; parameters: dose 4.5 mg/kg, route intravenous; conditions: in vivo, read-out: Vdss
Liver microsomes [21] = test: Drug metabolism in human liver microsomes at 1 uM by LC/MS analysis; assay type: ADME, Microsome
[22] = Drug metabolism in mouse liver microsomes at 1 uM by LC/MS analysis; assay type: ADME, Microsome
[23] = Cmax in Sprague-Dawley rat at 19 mg/kg, ip; assay type: ADME, organism-based; parameters: dose 19 mg/kg, route intraperitoneal; conditions: in vivo
[24] = Apparent terminal half life in Sprague-Dawley rat at 20 mg/kg, po; assay type: ADME, organism-based; parameters: dose 20 mg/kg, route oral; conditions: in vivo, read-out: betat1/2(app) (converted)
[25] = Drug excretion in Sprague-Dawley rat urine at […], iv; assay type: ADME, organism-based; parameters: dose 4.5 mg/kg, route intravenous; conditions: read-out: Drug excretion
Liver microsomes [26] = test: Half life in rat liver microsomes; assay type: ADME, Microsome
in vivo [27] = conditions: Sprague-Dawley, rat, ip, 19 mg/kg
Liver microsomes [28] = test: Intrinsic clearance in rat liver microsomes at 1 uM by LC/MS analysis; assay type: ADME, Microsome
[29] = Drug excretion in iv dosed rat urine assessed as glutathione adduct level; assay type: ADME, organism-based; conditions: in vivo
[30] = Drug metabolism in mouse liver microsomes assessed as morpholine ring cleavage at 1 uM by LC/MS analysis; assay type: ADME, Microsome
[31] = Drug metabolism in mouse liver microsomes assessed as bis-oxygenation at 1 uM by LC/MS analysis; assay type: ADME, Microsome
[32] = Volume of distribution at steady state in Sprague-Dawley rat at 1 mg/kg, iv; assay type: ADME, organism-based; parameters: dose 1 mg/kg, route intravenous; conditions: in vivo, read-out: Vdss
Procedure, shortened: (§4)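 Male Sprague–Dawley rats, single iv dose as solution in aqueous vehicle with 40% (v/v) propylene glycol; serial plasma concentrations, profiles averaged from n = 2 rats; urine collected for unchanged drug. Half-life, steady-state volume of distribution and plasma clearance taken from plasma concentration–time profiles.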

in vivo [33] = conditions: Sprague-Dawley, rat, po, 19 mg/kg
Rattus norvegicus [34] = test: Oral bioavailability in Sprague-Dawley rat at 19 mg/kg; assay type: ADME, organism-based; conditions: in vivo
Liver microsomes [35] = test: Drug metabolism in rat liver microsomes at 1 uM by LC/MS analysis; assay type: ADME, Microsome
[36] = Plasma clearance in Sprague-Dawley rat at 1 mg/kg, iv; assay type: ADME, organism-based; parameters: dose 1 mg/kg, route intravenous
Procedure, shortened: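 Male Sprague–Dawley rats given a nominal 1 mg/kg iv dose as a solution in aqueous vehicle containing 40% (v/v) propylene glycol. Plasma concentration–time profiles were measured, with each profile the average of n = 2 rats. Plasma clearance was derived from the iv profile.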

[37] = Cmax in Sprague-Dawley rat at 19 mg/kg, po; assay type: ADME, organism-based; parameters: dose 19 mg/kg, route oral; conditions: in vivo
[38] = Apparent terminal half life in Sprague-Dawley rat at 1 mg/kg, iv; assay type: ADME, organism-based; parameters: dose 1 mg/kg, route intravenous; conditions: in vivo, read-out: betat1/2(app) (converted); procedure, shortened: as §4
[39] = Drug metabolism in mouse liver microsomes assessed as O-demethylation at 1 uM by LC/MS analysis; assay type: ADME, Microsome

CCOC(=O)C1=C(O)/C(=C\c2cc(C)n(-c3ccc(F)cc3)c2C)N=C1C
logD [1]: 2.9 | Drug metabolism [2]: Active | microsomal CLint at 1 µM [3]: 94 µL/min/mg

CC1=C(C(=O)OCc2ccccc2)C(=O)/C(=C\c2cc(C)n(-c3ccccc3C(F)(F)F)c2C)N1
Microsomal intrinsic clearance (CLint) (Liver [4]): 560 µL/min/mg

CC1=C(C(=O)O)C(=O)/C(=C\c2cc(C)n(-c3ccccc3C(F)(F)F)c2C)N1
logD [1]: 5.8 | Microsomal intrinsic clearance (CLint) (Liver [4]): 22 µL/min/mg | Drug metabolism [5]: Active

CCOC(=O)C1=C(C)N/C(=C/c2cc(C)n(-c3ccc(S(=O)(=O)C(F)(F)F)cc3)c2C)C1=O
Microsomal intrinsic clearance (CLint) (Liver [4]): 58 µL/min/mg

CCOC(=O)C1=C(C)N/C(=C/c2cc(C)n(-c3ccccc3C(F)(F)F)c2C)C1=O
Stability [6]: Stable | half-life [7]: 12 h | t1/2 (Liver microsomes [8]): 0.967 h | t1/2 (Liver [9]): […] | F (Rattus norvegicus [10]): 45.7% | dose excreted [11]: 0.01% | dose excreted [12]: 0.08% | Tmax (in vivo [13]): 3.33 h | clearance [14]: 73 mL/min/kg | logD [1]: 3.3 | F (Rattus norvegicus [15]): 6% | Cmax [16]: 110 nM | half-life [17]: 9.1 h | Drug metabolism (Liver microsomes [18]): Active | CLH (Liver microsomes [19]): 30 µL/min/mg | Drug metabolism [2]: Active | Vd [20]: 13 L/kg | Drug metabolism (Liver microsomes [21]): Not Active | Drug metabolism [22]: Not Active | Cmax [23]: 3300 nM | half-life [24]: 7.9 h | dose excreted [25]: 0.05% | t1/2 (Liver microsomes [26]): 0.733 h | Tmax (in vivo [27]): 0.25 h | CLH (Liver microsomes [28]): 40 µL/min/mg | Drug excretion [29]: Not Active

CCOC(=O)C1=C(C)N/C(=C/c2cc(C)n(-c3ccc(OC)cc3)c2C)C1=O
logD [1]: 3 | Drug metabolism [2]: Active | Microsomal intrinsic clearance (CLint) (Liver [4]): 54 µL/min/mg

CC1=CC(=O)/C(=C\c2cc(C)n(-c3ccccc3C(F)(F)F)c2C)N1
Microsomal intrinsic clearance (CLint) (Liver [4]): 23 µL/min/mg

CCOC(=O)C1=C(C)N/C(=C/c2ccn(-c3ccccc3C(F)(F)F)c2)C1=O
Microsomal intrinsic clearance (CLint) (Liver [4]): 160 µL/min/mg

CC1=C(C(N)=O)C(=O)/C(=C\c2cc(C)n(-c3ccccc3C(F)(F)F)c2C)N1
Drug metabolism [2]: Active

CCOC(=O)C1=C(C)N/C(=C/c2cc(C)n(-c3ccc(Br)cc3)c2C)C1=O
logD [1]: 3.4 | Microsomal intrinsic clearance (CLint) (Liver [4]): 62 µL/min/mg

CCOC(=O)C1=C(C)N/C(=C/c2cc(C)n(-c3ccc(SC(F)(F)F)cc3)c2C)C1=O
Drug metabolism [2]: Active | Microsomal intrinsic clearance (CLint) (Liver [4]): 76 µL/min/mg

CCOC(=O)C1=C(C)N/C(=C/c2cc(C)n(-c3ccc(CN(C)C)cc3)c2C)C1=O
logD [1]: 8.3 | Microsomal intrinsic clearance (CLint) (Liver [4]): 31 µL/min/mg

CCOC(=O)C1=C(C)N/C(=C/c2cc(C)n(-c3cccc(OC)c3)c2C)C1=O
logD [1]: 2.9 | Microsomal intrinsic clearance (CLint) (Liver [4]): 150 µL/min/mg

CCOC(=O)C1=C(C)N/C(=C/c2cc(CC)n(-c3ccccc3C(F)(F)F)c2CC)C1=O
Drug metabolism [2]: Active | Microsomal intrinsic clearance (CLint) (Liver [4]): 140 µL/min/mg

CCOC(=O)C1=C(C)N/C(=C/c2cc(C)n(-c3ccc(N4CCOCC4)cc3)c2C)C1=O
logD [1]: 3.3 | Drug metabolism [30]: Active | Microsomal intrinsic clearance (CLint) (Liver [4]): 31 µL/min/mg

CCOC(=O)C1=C(C)N/C(=C/c2cc(C)n(-c3ccc(CN4CCOCC4)cc3)c2C)C1=O
logD [1]: 6.7 | Microsomal intrinsic clearance (CLint) (Liver [4]): 56 µL/min/mg

CCOC(=O)C1=C(C)N/C(=C/c2cc(C)n(-c3ccc(SC)cc3)c2C)C1=O
Drug metabolism [2]: Active | Microsomal intrinsic clearance (CLint) (Liver [4]): 66 µL/min/mg

CCOC(=O)C1=C(C)N/C(=C/c2cc(C)n(-c3ccc(CN4CCCCC4)cc3)c2C)C1=O
logD [1]: 8.5 | Microsomal intrinsic clearance (CLint) (Liver [4]): 60 µL/min/mg

CCOC(=O)C1=C(C)N/C(=C/c2cc(C)n(-c3cccnc3)c2C)C1=O
logD [1]: 2.1 | Microsomal intrinsic clearance (CLint) (Liver [4]): 82 µL/min/mg

CCOC(=O)C1=C(C)N/C(=C/c2ccn(-c3ccc(C(F)(F)F)cc3)c2)C1=O
Drug metabolism [2]: Active | Microsomal intrinsic clearance (CLint) (Liver [4]): 140 µL/min/mg

CCOC(=O)C1=C(C)N/C(=C/c2cc(C)n(-c3cc(OC)c(OC)c(OO)c3)c2C)C1=O
logD [1]: 2.6 | microsomal CLint at 1 µM [3]: 63 µL/min/mg

CCOC(=O)C1=C(C)N/C(=C/c2cc(C)n(Cc3ccc(C(F)(F)F)cc3)c2C)C1=O
Microsomal intrinsic clearance (CLint) (Liver [4]): 100 µL/min/mg

CC1=C(C(=O)OC(C)(C)C)C(=O)/C(=C\c2cc(C)n(-c3ccccc3C(F)(F)F)c2C)N1
Drug metabolism [2]: Active | Drug metabolism [31]: Active | Microsomal intrinsic clearance (CLint) (Liver [4]): 86 µL/min/mg

CCOC(=O)C1=C(C)N/C(=C/c2cc(C)n(-c3ccc(Cl)cc3)c2C)C1=O
logD [1]: 3.4 | Microsomal intrinsic clearance (CLint) (Liver [4]): 72 µL/min/mg

CCOC(=O)C1=C(C)N/C(=C/c2cc(C)n(-c3ccc(F)cc3F)c2C)C1=O
logD [1]: 3 | Drug metabolism [2]: Active | Microsomal intrinsic clearance (CLint) (Liver [4]): 77 µL/min/mg

CCOC(=O)C1=C(C)N/C(=C/c2cc(C)n(-c3ccc(C(F)(F)F)cc3)c2C)C1=O
t1/2 (Liver microsomes [8]): 0.583 h | Vd [32]: 19 L/kg | Tmax (in vivo [33]): 1.67 h | t1/2 (Liver [9]): 0.548 h | F (Rattus norvegicus [34]): 4% | Drug metabolism (Liver microsomes [35]): Not Active | logD [1]: 3.4 | CLH (Liver microsomes [19]): 49 µL/min/mg | clearance [36]: 22 mL/min/kg | Drug metabolism (Liver microsomes [21]): Not Active | Drug metabolism [22]: Not Active | Cmax [37]: 190 nM | t1/2 (Liver microsomes [26]): 0.933 h | half-life [38]: 87 h | Microsomal intrinsic clearance (CLint) (Liver [4]): 53 µL/min/mg | CLH (Liver microsomes [28]): 31 µL/min/mg

CCOC(=O)C1=C(C)N/C(=C/c2cc(C)n(-c3ccc(N(C)C)cc3)c2C)C1=O
logD [1]: 3.4 | Drug metabolism [39]: Active | Microsomal intrinsic clearance (CLint) (Liver [4]): 56 µL/min/mg

CCOC(=O)C1=C(C)N/C(=C/c2cc(C)n(-c3cccc(C(F)(F)F)c3)c2C)C1=O
logD [1]: 3.4 | Microsomal intrinsic clearance (CLint) (Liver [4]): 97 µL/min/mg

CCOC(=O)C1=C(C)N/C(=C/c2cc(C)n(-c3ccncc3)c2C)C1=O
logD [1]: 3.2 | Drug metabolism [2]: Active | Drug metabolism [31]: Active | Microsomal intrinsic clearance (CLint) (Liver [4]): 61 µL/min/mg

Source: ChEMBL document CHEMBL2331408, “Discovery and structure-activity relationships of pyrrolone antimalarials” (J Med Chem, 2013)
